Screens deposited in PubChem BioAssay by several laboratories.
Sampled rows, rich in hits. Any-hit rate of the full collection: about 1.6%.
PKA-R2B act: activates the human PKA-R2B holoenzyme complex; PKA-R2B holoenzyme dissociation, Cy5-IP20 fluorescence polarization; R2B truncated from residue 108, S112A mutant; 0% DMSO only, 100% 113 µM cGMP; AID 504700; activation, % at 11.4 µM; actives 0.079% (n = 340,000);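 active = activation above a cutoff set at the mean over all compounds plus 3 SD, cut at about 18% in these data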;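 also: higher means more holoenzyme dissociation and a rise in polarization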
Target sequence (P31323 whole entry, looked up, other chains not shown, the tested form may be a part): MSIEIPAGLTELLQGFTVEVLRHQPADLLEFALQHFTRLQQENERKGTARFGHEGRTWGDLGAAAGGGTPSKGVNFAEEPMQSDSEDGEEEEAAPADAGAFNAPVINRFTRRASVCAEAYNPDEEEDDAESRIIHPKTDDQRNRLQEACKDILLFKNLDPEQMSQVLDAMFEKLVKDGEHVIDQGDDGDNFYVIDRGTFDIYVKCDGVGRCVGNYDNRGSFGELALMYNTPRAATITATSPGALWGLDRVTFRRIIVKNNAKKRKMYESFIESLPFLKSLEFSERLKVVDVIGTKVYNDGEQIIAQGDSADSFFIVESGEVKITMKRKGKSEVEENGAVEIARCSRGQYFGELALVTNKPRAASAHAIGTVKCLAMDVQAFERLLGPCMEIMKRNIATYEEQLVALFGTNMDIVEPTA
CSN inh: CSN deneddylation inhibition; Purified CSN, SCF-Nedd8-OG deneddylation, fluorescence polarization; inhibition, % at 12.5 µM; actives 0.38% (n = 360,000);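 active = pattern-corrected inhibition above about 35%, with an unprinted fluorescence ratio check between 0.5 and 1.5, limit read from the data, passing the limit was not always enough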;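 also: 0% = enzyme with substrate and 100% = substrate without enzyme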
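Material: human Csn5 produced in HEK293T cells; Input: enzyme 0.24 nM; Reagent: SCFSkp2-Nedd8OG substrate at 10 nM final; Dosing: 12.5 µM compound; Incubation: 90 min reaction at room temperature; Detection: fluorescence polarization of the substrate; Evaluation: % inhibition of substrate cleavage by Csn5; Control set: substrate-only high control, full reaction low control.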
HNF4A DNA FP: change in binding of human HNF4 alpha to DNA; actives 0.3% (n = 360,000); activity change, % at 10 µM; P41235; HNF4a-FITC DNA binding, fluorescence polarization, 1 h; in the data active = activity change above about 30%, passing the limit was not always enough
Rpn11 inh: Rpn11 (human) deubiquitinase inhibition. human 26S proteasome, Ub4-pepOG fluorescence polarization; 20S core pre-blocked with epoxomicin. calls only at 20 µM. actives 0.59% (n = 360,000). O00487;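 active = inhibition at 20 µM, scaled to each plate's controls, above about 33%, limit read from the data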
TPT1 inh: C. albicans TPT1 enzyme inhibition; inhibition, % at 5 µM; recombinant caTPT1, FP RNA substrate dephosphorylation; actives 0.81% (n = 300,000);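 active = inhibition above the mean of all tested compounds plus 3 SD, set per screening campaign, cut at about 24% in these data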;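 also: plate controls were DMSO alone for no effect and ferristatin control at 100 nM for full effect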
PKA-R1A activ: activators of PKA-R1A complex; PKA-R1A dissociation, Cy5-IP20 fluorescence polarization; scaled: DMSO 0%, 113 µM cGMP 100%; activation, % at 11.4 µM; actives 0.083% (n = 340,000); AID 504707;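 active = percent activation above the mean of all tested compounds plus 3 SD, cut at about 19% in these data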;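 also: higher means more PKAc released from R1A so a rise in polarization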
Rpn11 confirm: confirmation of human proteasome Rpn11 inhibitors; shares compounds with Rpn11 inh; purified human 26S proteasome, Ub4-pepOG fluorescence polarization; proteasome pretreated with epoxomicin; inhibition, % at 20 µM; actives 29% (n = 1,900); AID 602318
MMP-2 counter-1: counter-screen for RPN11 inhibitors: inhibition of human MMP-2. inhibition, % at 20 µM. recombinant MMP-2, FRET peptide cleavage fluorescence. shares compounds with Rpn11 inh. actives 4% (n = 1,900);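 also: human MMP-2 activated beforehand with APMA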
Thrombin FP: counter-screen for RPN11 inhibitors: inhibition of bovine thrombin | shares compounds with Rpn11 inh | bovine thrombin cleavage of Ub4-pepOG, fluorescence polarization | inhibition, % at 20 µM | actives 13% (n = 1,900) | AID 602333;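 active = mean inhibition at least 40% at 20 µM, or signal 3 deviations below plate average, so some actives read negative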;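 also: plate controls were thrombin with DMSO for no effect and buffer wells lacking thrombin for full effect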
CSN deneddyl val: Csn5 (human) deneddylation inhibition, single-concentration validation | shares compounds with CSN inh | Csn5 deneddylation of SCF-Nedd8OG, fluorescence polarization, 90 min | inhibition, % at 16.6 µM | actives 62% (n = 540) | AID 720654; in the data active = inhibition above about 50%;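 also: 0% = DMSO with enzyme and 100% = no enzyme wells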
MMP-2 counter-2: counter-screen for CSN deneddylation inhibitors: human MMP-2 inhibition; actives 33% (n = 540); AID 720655; recombinant MMP-2, FRET substrate fluorescence, 60 min; inhibition, % at 16.6 µM; shares compounds with CSN inh;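 active = corrected plate-normalized z-score of 5 or more, or -5 or less, or inhibition of 15% or more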;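 also: plate controls were DMSO wells with enzyme for no effect and buffer wells lacking MMP-2 for full effect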
Thrombin counter: blocks bovine thrombin in a CSN deneddylation counter-screen | inhibition, % at 16.6 µM | actives 49% (n = 540) | shares compounds with CSN inh | bovine thrombin cleavage of Ub4-pepOG, fluorescence polarization;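 active = inhibition at or above a set limit, with a fluorescence interference ratio between 0.5 and a set maximum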
* = called active by the depositor; i = inactive; x = no result shown; + = active, no number. Rule as the data show it, unless noted: active = inhibition above about 40%; inactive = the rest.

SMILES	PKA-R2B act	CSN inh	HNF4A DNA FP	Rpn11 inh	TPT1 inh	PKA-R1A activ	Rpn11 confirm	MMP-2 counter-1	Thrombin FP	CSN deneddyl val	MMP-2 counter-2	Thrombin counter
CCOc1ccc(NC(=O)CC(NCc2ccccn2)C(=O)O)cc1 (stereo unspecified)	0	-18	-1	i	-5	10	x	x	x	x	x	x
CC(C)c1nnc(NC(=O)CCC(=O)NCc2cccs2)s1	-11	-3	-3	i	2	0	x	x	x	x	x	x
CCN1/C(=C\c2ccc3cc(C)ccc3[n+]2CC)Sc2cc(C)c(C)cc21	-6	66*	107*	+	x	-1	89*	-140	145*	40	20*	113*
CCOC(=O)C1CCN(C(=O)CCc2ccc(S(=O)(=O)NCC(C)C)cc2)CC1	3	-5	-3	i	-2	0	x	x	x	x	x	x
CC(OC(=O)c1ccc(C#N)cc1)C(=O)Nc1ccc(Cl)cn1 (stereo unspecified)	-10	-4	2	i	x	5	x	x	x	x	x	x
Cc1ccc(C(=O)Nc2nnc(CC(=O)N/N=C/c3ccc(O)c(O)c3)s2)cc1	-12	46	-39	x	2	-9	x	x	x	x	x	x
Cc1ccc(C)c(OCCC(=O)Nc2ccc(S(=O)(=O)N3CCCC3)cc2)c1	-5	0	-6	i	x	-11	x	x	x	x	x	x
O=C(CCN1C(=O)/C(=C/c2ccco2)SC1=S)Nc1ccc(C(=O)O)c(O)c1	-8	52*	-22	+	14	0	9	37	-1	73*	12	6
O=C1c2cccc(NCCCNCCO)c2C(=O)c2cccc(NCCCNCCO)c21	-15	94*	42	+	x	-6	21	38	-44	-21	34*	-32
CC(=O)NC1=NC(=O)/C(=C/c2cc(C)n(-c3cccc(C(=O)O)c3)c2C)S1	x	61*	49*	+	x	x	+	40*	136*	-34	16*	53*
CC[C@]12c3[nH]c4ccc(Cl)cc4c3CCN1C(=O)[C@@H](CC(=O)NCCC1=CCCCC1)C[C@@H]2C(=O)N1CCN(C(=O)c2ccco2)CC1	0	1	0	i	x	-2	x	x	x	x	x	x
O=C(Nc1ccc(C2=NCCN2)cc1)c1ccc(C(=O)Nc2ccc(C3=NCCN3)cc2)c(Cl)c1	2	114*	61	+	2	-7	69*	47*	10	-48	72*	-4
COc1cc(Cl)cc(/C=N\NC(=O)c2ccc3c(c2)OCO3)c1O	0	99*	6	+	x	-10	134*	23	76*	-79	23*	4
O=C(NCc1cccc(C(F)(F)F)c1)c1ccc2c(c1)OCO2	-8	-5	0	i	x	6	x	x	x	x	x	x
O=C(Nc1nc2c(s1)CCCC2)c1ccc(Br)o1	2	-5	0	+	-4	-7	-3	2	3	x	x	x
